Assay [1] has as its target Serine/threonine-protein kinase 36 (Homo sapiens) (UniProt Q9NRP7). Nature of the assay: Inhibition of human STK36 (1 to 271 residues) expressed in bacterial expression system assessed as enzyme activity at 10 uM by KINOMEScan assay relative to control. On the set-up: scale not given: the % may be the effect or the level left. In outline: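 In vitro ATP-site competition binding assay across a panel of 456 kinases, with compound tested at 1 and 10 μM.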

Assay [2] addresses RuvB-like 2 (Homo sapiens) (UniProt Q9Y230). In words: Binding affinity to RUVBL2 in human NCI-H23 cells at 1 uM by mass spectrometry based pull down assay. The format is cell-based.
In assay [3] the target is Translation initiation factor eIF2B subunit gamma (Homo sapiens) (UniProt Q9NR50). In words: Binding affinity to EIF2B3 in human NCI-H23 cells at 1 uM by mass spectrometry based pull down assay. The format is cell-based.
Sequence of Translation initiation factor eIF2B subunit gamma (Homo sapiens) (Q9NR50 whole entry): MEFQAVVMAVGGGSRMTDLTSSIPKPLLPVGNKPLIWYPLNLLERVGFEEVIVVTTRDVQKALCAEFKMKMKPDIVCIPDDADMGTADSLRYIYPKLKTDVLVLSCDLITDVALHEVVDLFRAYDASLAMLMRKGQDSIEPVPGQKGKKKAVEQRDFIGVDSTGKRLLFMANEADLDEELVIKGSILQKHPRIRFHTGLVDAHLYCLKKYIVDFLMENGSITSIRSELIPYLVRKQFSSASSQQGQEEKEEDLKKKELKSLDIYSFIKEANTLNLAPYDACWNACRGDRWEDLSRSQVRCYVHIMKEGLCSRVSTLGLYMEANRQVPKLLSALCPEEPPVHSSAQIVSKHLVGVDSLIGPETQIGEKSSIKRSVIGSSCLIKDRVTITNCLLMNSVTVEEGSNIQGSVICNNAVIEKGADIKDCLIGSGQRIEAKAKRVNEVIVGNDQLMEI
The target of assay [4] is ATP-dependent 6-phosphofructokinase, liver type (Homo sapiens) (UniProt P17858). In words: Binding affinity to PFKL in human NCI-H358 cells at 1 uM by mass spectrometry based pull down assay. The format is cell-based.
Sequence of ATP-dependent 6-phosphofructokinase, liver type (Homo sapiens) (P17858 whole entry): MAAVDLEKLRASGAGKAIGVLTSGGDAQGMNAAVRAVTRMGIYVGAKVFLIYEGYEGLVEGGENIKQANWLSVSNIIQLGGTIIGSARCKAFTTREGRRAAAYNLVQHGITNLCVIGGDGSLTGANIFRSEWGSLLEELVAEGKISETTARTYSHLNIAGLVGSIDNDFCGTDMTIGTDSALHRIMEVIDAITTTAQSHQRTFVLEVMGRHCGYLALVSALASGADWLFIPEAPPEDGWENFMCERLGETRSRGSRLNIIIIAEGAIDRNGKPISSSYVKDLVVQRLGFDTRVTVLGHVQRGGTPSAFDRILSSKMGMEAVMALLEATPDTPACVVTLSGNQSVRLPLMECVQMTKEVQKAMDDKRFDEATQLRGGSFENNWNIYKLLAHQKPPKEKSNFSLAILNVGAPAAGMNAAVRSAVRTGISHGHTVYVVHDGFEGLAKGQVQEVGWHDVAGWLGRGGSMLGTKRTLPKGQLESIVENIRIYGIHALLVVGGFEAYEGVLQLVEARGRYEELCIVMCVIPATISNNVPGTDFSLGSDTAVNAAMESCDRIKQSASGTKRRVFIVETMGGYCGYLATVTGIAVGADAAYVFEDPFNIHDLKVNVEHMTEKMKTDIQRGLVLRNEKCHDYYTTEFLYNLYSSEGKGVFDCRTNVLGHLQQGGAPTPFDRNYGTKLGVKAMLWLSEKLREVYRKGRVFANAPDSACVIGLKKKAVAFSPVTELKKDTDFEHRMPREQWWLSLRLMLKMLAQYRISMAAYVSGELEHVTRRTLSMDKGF
For assay [5], the target named is Neuroblast differentiation-associated protein AHNAK (Homo sapiens) (UniProt Q09666). In words: Binding affinity to AHNAK in human NCI-H23 cells at 1 uM by mass spectrometry based pull down assay. The format is cell-based. The gist of the method:
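NCI-H23 or NCI-H358 cells were grown and lysed. Lysates were incubated overnight at 4 °C with 1 μM biotinylated covalent probe or DMSO, then pulled down on streptavidin beads. Proteins were run on polyacrylamide gels and stained with Coomassie. Bands were excised, digested and identified by mass spectrometry.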

Assay [6] concerns the target Glutathione S-transferase kappa 1 (Homo sapiens) (UniProt Q9Y2Q3). Nature of the assay: Binding affinity to GSTK1 in human NCI-H23 cells at 1 uM by mass spectrometry based pull down assay. The format is cell-based.
The target in assay [7] is Small COPII coat GTPase SAR1A (Homo sapiens) (UniProt Q9NR31). In words: Binding affinity to SAR1A in human NCI-H23 cells at 1 uM by mass spectrometry based pull down assay. The format is cell-based.
Sequence of Small COPII coat GTPase SAR1A (Homo sapiens) (Q9NR31 whole entry): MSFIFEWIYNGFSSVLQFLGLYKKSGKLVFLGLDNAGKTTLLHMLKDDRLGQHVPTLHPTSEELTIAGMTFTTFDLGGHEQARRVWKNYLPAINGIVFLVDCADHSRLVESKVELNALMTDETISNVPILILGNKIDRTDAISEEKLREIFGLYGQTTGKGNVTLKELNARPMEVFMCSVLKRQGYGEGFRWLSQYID
For assay [8], the target named is T1, Serine/threonine-protein kinase Nek9 (Homo sapiens) (UniProt Q8TD19).
T1 sequence (whole entry): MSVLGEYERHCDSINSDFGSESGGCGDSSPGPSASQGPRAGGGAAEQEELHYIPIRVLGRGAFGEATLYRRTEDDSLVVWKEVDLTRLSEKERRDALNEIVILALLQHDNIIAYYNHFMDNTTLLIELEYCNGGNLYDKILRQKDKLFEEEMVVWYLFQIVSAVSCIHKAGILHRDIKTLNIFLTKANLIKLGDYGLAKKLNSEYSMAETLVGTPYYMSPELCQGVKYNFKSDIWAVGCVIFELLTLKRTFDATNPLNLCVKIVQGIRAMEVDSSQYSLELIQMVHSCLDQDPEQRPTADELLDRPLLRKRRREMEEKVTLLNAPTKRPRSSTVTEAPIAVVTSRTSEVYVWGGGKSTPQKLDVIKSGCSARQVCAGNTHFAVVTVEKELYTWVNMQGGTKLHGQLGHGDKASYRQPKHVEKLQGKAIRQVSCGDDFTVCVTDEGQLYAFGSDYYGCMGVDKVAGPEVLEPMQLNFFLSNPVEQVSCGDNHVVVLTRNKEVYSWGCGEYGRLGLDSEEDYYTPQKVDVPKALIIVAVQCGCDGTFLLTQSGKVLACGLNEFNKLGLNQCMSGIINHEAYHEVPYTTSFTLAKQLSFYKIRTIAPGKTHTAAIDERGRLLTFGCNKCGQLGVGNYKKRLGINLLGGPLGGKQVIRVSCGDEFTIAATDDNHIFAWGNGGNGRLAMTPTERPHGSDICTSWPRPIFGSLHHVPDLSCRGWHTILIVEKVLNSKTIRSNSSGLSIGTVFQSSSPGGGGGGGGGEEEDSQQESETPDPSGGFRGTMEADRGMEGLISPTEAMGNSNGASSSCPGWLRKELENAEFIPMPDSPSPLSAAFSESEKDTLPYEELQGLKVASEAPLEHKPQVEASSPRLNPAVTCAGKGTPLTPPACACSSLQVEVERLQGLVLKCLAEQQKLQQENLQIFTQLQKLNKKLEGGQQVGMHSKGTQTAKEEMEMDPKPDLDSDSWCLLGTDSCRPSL
Nature of the assay: Binding affinity to NEK9 in human NCI-H358 cells at 1 uM by mass spectrometry based pull down assay. The format is cell-based.

In assay [9] the target is Amidophosphoribosyltransferase (Homo sapiens) (UniProt Q06203). Nature of the assay: Binding affinity to PPAT in human NCI-H23 cells at 1 uM by mass spectrometry based pull down assay. The format is cell-based.
Sequence of Amidophosphoribosyltransferase (Homo sapiens) (Q06203 whole entry): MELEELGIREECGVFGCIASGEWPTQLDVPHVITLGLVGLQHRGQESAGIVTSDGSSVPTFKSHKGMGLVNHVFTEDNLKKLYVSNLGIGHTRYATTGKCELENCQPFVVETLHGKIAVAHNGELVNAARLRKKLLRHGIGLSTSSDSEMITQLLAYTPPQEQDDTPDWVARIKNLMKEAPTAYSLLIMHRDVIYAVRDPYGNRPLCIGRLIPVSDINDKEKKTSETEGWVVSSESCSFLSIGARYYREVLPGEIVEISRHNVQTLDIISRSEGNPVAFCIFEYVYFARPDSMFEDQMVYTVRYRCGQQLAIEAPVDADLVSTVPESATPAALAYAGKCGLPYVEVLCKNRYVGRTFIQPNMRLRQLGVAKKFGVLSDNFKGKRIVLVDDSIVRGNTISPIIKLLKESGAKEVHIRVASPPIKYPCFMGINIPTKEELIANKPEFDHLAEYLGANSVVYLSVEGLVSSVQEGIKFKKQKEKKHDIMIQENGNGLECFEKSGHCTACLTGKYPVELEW
Assay [10] concerns the target Kinesin-like protein KIF1A (Homo sapiens) (UniProt Q12756). In words: Binding affinity to KIF1A in human NCI-H23 cells at 1 uM by mass spectrometry based pull down assay. The format is cell-based.
The target of assay [11] is 80S Ribosome (Homo sapiens) (UniProt P08865+P42677+P62753+P15880+P23396+P61247+P62701+P22090+P46782+P62081+P62241+P46781+P46783+P62280+P25398+P62277+P62263+P62841+P62244+P62249+P08708+P62269+P39019+P60866+P63220+P62266+P62847+P62851+P62854+P62979+P62857+P62273+P62861+P39023+P36578+P46777+Q02878+P18124+P62424+P62917+P32969+P27635+P62906+P62913+P30050+P26373+P40429+P50914+P61313+P18621+Q07020+Q02543+P84098+P46778+P35268+P62829+P62750+P83731+P61254+P61353+P46776+P46779+P47914+P62888+P62899+P62910+P49207+P42766+P18077+Q9Y3U8+P83881+P61927+P61513+P63173+P62891+P62945+P05388+P05386). In words: Binding affinity to RPS12 in human NCI-H23 cells at 1 uM by mass spectrometry based pull down assay. The format is cell-based.

In assay [12] the target is Pyrroline-5-carboxylate reductase 2 (Homo sapiens) (UniProt Q96C36). Nature of the assay: Binding affinity to PYCR2 in human NCI-H358 cells at 1 uM by mass spectrometry based pull down assay. The format is cell-based.
Sequence of Pyrroline-5-carboxylate reductase 2 (Homo sapiens) (Q96C36 whole entry): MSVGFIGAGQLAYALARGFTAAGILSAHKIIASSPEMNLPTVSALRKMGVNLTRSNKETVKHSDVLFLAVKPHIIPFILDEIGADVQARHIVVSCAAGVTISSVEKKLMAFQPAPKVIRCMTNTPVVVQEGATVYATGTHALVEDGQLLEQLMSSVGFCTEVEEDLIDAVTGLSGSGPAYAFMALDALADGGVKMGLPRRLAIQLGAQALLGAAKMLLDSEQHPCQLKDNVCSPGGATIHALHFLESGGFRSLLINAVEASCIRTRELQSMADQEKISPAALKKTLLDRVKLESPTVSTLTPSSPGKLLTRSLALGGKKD

Activity calls are given as the source filed them. No cut-off for these calls is given here.

Sequence of Glutathione S-transferase kappa 1 (Homo sapiens) (Q9Y2Q3 whole entry): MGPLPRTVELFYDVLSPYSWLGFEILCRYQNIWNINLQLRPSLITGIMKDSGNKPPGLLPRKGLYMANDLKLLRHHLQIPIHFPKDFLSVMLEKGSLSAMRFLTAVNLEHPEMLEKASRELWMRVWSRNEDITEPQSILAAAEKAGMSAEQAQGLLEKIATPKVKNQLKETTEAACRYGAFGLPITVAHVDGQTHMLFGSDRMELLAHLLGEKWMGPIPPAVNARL
Sequence of RuvB-like 2 (Homo sapiens) (Q9Y230 whole entry): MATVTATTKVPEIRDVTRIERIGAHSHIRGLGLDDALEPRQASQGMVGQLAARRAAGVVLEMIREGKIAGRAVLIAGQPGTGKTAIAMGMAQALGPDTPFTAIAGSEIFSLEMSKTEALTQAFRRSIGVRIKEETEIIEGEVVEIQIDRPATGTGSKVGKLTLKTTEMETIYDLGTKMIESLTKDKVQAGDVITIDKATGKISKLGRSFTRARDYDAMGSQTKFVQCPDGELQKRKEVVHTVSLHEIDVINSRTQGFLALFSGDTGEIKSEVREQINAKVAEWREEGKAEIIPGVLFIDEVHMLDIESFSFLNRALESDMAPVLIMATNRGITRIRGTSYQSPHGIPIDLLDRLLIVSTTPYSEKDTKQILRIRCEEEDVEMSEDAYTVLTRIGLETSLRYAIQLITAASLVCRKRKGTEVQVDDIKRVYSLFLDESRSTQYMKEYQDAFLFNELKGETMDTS
Sequence of Kinesin-like protein KIF1A (Homo sapiens) (Q12756 whole entry): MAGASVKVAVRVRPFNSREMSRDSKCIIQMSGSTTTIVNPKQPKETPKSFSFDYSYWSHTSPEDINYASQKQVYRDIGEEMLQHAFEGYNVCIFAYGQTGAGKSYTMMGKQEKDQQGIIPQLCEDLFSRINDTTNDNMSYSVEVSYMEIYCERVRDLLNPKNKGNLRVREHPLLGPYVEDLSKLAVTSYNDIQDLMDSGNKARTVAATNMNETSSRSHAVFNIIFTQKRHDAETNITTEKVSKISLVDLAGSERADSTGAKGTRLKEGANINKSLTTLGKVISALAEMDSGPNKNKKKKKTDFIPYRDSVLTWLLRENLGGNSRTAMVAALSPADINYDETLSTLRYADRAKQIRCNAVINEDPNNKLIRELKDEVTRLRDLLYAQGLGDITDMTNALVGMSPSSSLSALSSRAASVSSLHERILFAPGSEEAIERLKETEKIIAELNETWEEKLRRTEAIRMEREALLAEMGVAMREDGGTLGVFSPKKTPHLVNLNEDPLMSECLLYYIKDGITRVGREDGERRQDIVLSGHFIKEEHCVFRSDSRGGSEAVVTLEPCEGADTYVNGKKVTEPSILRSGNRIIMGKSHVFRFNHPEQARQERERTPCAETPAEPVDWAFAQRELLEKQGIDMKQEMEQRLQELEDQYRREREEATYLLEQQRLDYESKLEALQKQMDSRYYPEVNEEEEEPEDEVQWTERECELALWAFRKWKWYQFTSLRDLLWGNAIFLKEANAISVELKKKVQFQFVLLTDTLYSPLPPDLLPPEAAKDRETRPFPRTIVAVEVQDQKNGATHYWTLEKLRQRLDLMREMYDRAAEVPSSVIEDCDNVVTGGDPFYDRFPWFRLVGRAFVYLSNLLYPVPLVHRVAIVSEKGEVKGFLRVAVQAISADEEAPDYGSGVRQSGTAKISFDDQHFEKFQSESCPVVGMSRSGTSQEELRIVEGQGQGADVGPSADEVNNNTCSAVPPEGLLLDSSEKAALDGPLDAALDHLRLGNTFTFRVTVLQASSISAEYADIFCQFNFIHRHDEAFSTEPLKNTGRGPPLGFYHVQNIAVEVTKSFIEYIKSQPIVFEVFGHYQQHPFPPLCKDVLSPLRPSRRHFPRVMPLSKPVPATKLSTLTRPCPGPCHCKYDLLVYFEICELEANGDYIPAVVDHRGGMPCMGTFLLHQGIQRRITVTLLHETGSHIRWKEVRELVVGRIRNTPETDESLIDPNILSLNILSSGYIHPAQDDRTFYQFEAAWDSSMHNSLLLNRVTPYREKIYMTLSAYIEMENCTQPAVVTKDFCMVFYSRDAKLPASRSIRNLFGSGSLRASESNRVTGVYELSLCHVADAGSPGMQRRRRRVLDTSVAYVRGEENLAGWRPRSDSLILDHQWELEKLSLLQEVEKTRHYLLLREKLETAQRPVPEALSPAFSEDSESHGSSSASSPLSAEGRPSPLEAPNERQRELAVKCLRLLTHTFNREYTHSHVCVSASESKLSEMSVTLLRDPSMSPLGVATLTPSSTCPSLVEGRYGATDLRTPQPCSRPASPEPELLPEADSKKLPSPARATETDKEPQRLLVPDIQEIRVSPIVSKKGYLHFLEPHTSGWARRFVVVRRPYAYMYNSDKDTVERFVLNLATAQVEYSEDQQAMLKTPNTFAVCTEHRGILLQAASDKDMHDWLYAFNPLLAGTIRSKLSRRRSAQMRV

With `COc1cc(O)c2c(c1)/C=C/C[C@H](O)[C@H](O)C(=O)/C=C\C[C@H](C)OC2=O`, the Activity in [1] stood at 0.95%.
Consider `C=CC(=O)Nc1ccccc1Nc1nc(Nc2ccc(N3CCN(CCOCCOCCOCCNC(=O)CCCC[C@@H]4SC[C@@H]5NC(=O)N[C@@H]54)CC3)cc2)ncc1Cl`, for which the outcome in assay [2], in assay [3], in [4], in [5], in assay [6] and in assay [7] was Active. Moreover, the result in assay [8], in [9], in [10], in [11] and in assay [12] was Active.
